Results from ChEMBL document CHEMBL1150156, “Semisynthesis of new sarcophine derivatives with chemopreventive activity” (J Nat Prod, 2002).

Legend:
Raji [1] = assay: Inhibition of TPA-induced EBV-early antigen activation in human Raji cells assessed as early antigen induction at 1000 molar ratio relative to TPA; assay type: cell-based; details: human gammaherpesvirus 4
Summary of the method: (§1)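 EBV early antigen induction is measured in Raji cells (virus nonproducer type) stimulated with TPA at 32 pmol. Sample concentration is expressed as mol ratio/TPA; ×1000 equals 32 nmol/mL. EA induction is expressed as a percentage of the positive (TPA-only) value, set as 100%.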

Raji [2] = assay: Inhibition of TPA-induced EBV-early antigen activation in human Raji cells assessed as early antigen induction at 500 molar ratio relative to TPA; assay type: cell-based; details: human gammaherpesvirus 4; summary of the method: as §1
Raji [3] = assay: Inhibition of TPA-induced EBV-early antigen activation in human Raji cells assessed as early antigen induction at 100 molar ratio relative to TPA; assay type: cell-based; details: human gammaherpesvirus 4; summary of the method: as §1
[4] = Cytotoxicity against human Raji cells assessed as cell viability at 1000 molar ratio; assay type: cell-based; details: read-out: Activity
Summary of the method: (§2)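 Raji cells (EBV nonproducer type) serve as indicator cells in the TPA-induced EBV-EA activation assay. Sample is dosed as a mol ratio to TPA, with TPA at 32 pmol; ×1000 corresponds to 32 nmol/mL sample. Viability of the indicator cells is reported as a percentage.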

[5] = Cytotoxicity against human Raji cells assessed as cell viability at 500 molar ratio; assay type: cell-based; details: read-out: Activity; summary of the method: as §2
[6] = Cytotoxicity against human Raji cells assessed as cell viability at 100 molar ratio; assay type: cell-based; details: read-out: Activity; summary of the method: as §2
[7] = Cytotoxicity against human Raji cells assessed as cell viability at 10 molar ratio; assay type: cell-based; details: read-out: Activity; summary of the method: as §2
Raji [8] = assay: Inhibition of TPA-induced EBV-early antigen activation in human Raji cells assessed as early antigen induction at 10 molar ratio relative to TPA; details: human gammaherpesvirus 4

| SMILES | EBV early antigen induction (% of TPA-only control) (Raji [1]) [%] | EBV early antigen induction (% of TPA control) (Raji [2]) [%] | EBV early antigen induction (% of TPA-only control) (Raji [3]) [%] | viability at 1000 molar ratio [4] [%] | viability at 500 molar ratio [5] [%] | viability at 100 molar ratio [6] [%] | viability at 10 molar ratio [7] [%] | EBV early antigen induction relative to TPA (Raji [8]) [%] |
| --- | --- | --- | --- | --- | --- | --- | --- | --- |
| CC1=C2CC/C(C=O)=C/CC[C@]3(C)O[C@H]3CC/C(C)=C/[C@@H]2OC1=O | 12.7 | 60.8 | 81.3 | 60 | > 80 | > 80 | > 80 | 96 |
| C/C1=C\C=C(\[C@@](C)(O)CO)CC/C(C=O)=C/CC[C@]2(C)O[C@H]2CC1 | 3.6 | 52.4 | 71.3 | 60 | > 80 | > 80 | > 80 | 90.6 |
| CC1=C2CC/C(C)=C/CC[C@]3(C)O[C@H]3CC/C(C)=C/[C@@H]2OC1=O [SARCOPHINE] | 19.6 | 67.5 | 84 | 60 | > 80 | > 80 | > 80 | 100 |
| C/C1=C\C=C(\[C@@](C)(O)CO)C[C@H](O)/C(C)=C/CC[C@]2(C)O[C@H]2CC1 | 5.9 | 55.8 | 74.6 | 60 | > 80 | > 80 | > 80 | 93.8 |
| C/C1=C\C=C(\C(C)C)[C@@H](O)C/C(C)=C/CC/C(C)=C/CC1 | 11.7 | 60.4 | 79.1 | 50 | > 80 | > 80 | > 80 | 97.3 |
| CC1=C2C[C@H](O)/C(C)=C/CC[C@]3(C)O[C@H]3CC/C(C)=C/[C@@H]2OC1=O | 14.2 | 62.8 | 81.3 | 60 | > 80 | > 80 | > 80 | 100 |
| C/C1=C\C=C(\[C@@](C)(O)CO)CC(=O)/C(C)=C/CC[C@]2(C)O[C@H]2CC1 | 8.3 | 56.7 | 75.1 | 60 | > 80 | > 80 | > 80 | 94 |
| C/C(CO)=C1\CC/C(C)=C/CC[C@]2(C)O[C@H]2CC/C(C)=C/[C@@H]1O | 9.6 | 57.3 | 75.5 | 60 | > 80 | > 80 | > 80 | 94.1 |
| C/C1=C\C=C(\[C@@](C)(O)CO)C[C@@H](O)/C(C)=C/CC[C@]2(C)O[C@H]2CC1 | 5.7 | 54.2 | 72.9 | 60 | > 80 | > 80 | > 80 | 92.6 |
